This passage reports Relative potency results from ChEMBL document CHEMBL1135914, “Bioactive pseudopeptidic analogues and cyclostereoisomers of osteogenic growth peptide C-terminal pentapeptide, OGP(10-14)” (2002).

Assay type in all cases: functional, Mus musculus
Assay [1] is described as follows: Proliferative activity in osteoblastic MC3T3 E1 cell culture relative to OGP(10-14). The essentials: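 MC3T3 E1 osteoblastic cells were seeded at 2 × 10⁴ cells/well in RMEM with 10% FCS at 37 °C in CO₂/air. After 46 h in serum, they were washed, kept serum-free for 2 h, then switched to RMEM with 4% fatty-acid-free BSA, with or without peptide. The peptide was freshly dissolved at 10^-6 M, diluted, and preincubated for 30 min at 37 °C. The final concentration was 10^-13 M unless otherwise specified, with some dose-response runs.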

Assay [2] can be described thus: (§1) Proliferative activity in fibroblastic […] cell culture relative to OGP(10-14). Summed up:
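Mouse NIH 3T3 fibroblasts from confluent cultures were seeded at 2 × 10⁴ cells/well in RMEM with 10% FCS at 37 °C in CO₂/air for 46 h, then washed and held serum-free for 2 h. Medium was then replaced with RMEM containing 4% fatty-acid-free BSA, with or without peptide. The peptide was dissolved at 10^-6 M, diluted, and pre-warmed for 30 min at 37 °C. The final concentration was 10^-11 M unless otherwise stated.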

A further assay relates to NIH3T3. Described as §1. The essentials: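 NIH 3T3 fibroblasts from confluent cultures in RMEM with 10% FCS, seeded at 2 × 10⁴ cells/well, 37 °C in CO₂/air. They were kept 46 h in FCS medium, then 2 h serum-free. Medium was switched to 4% fatty-acid-free BSA RMEM ± peptide, 10^-11 M final, preincubated 30 min at 37 °C. Read-out was cell number in triplicate wells, converted to treated/control ratio against OGP(10-14) reference.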

Non-standard residues stand in square brackets, D forms with d. Residues, ends and D or L forms follow the SMILES beside them. *: point of attachment. Desaminotyrosyl = O=C(CCc1ccc(O)cc1)*; NMeF = CN[C@@H](Cc1ccccc1)C(=O)O; Aib = CC(C)(N)C(=O)O; Ava = NCCCCC(=O)O; GABA = NCCCC(=O)O; βAla = NCCC(=O)O; Sar = CNCC(=O)O

`CN(C(=O)CNC(=O)CCc1ccc(O)cc1)[C@@H](Cc1ccccc1)C(=O)NCC(=O)NCC(=O)O` (Desaminotyrosyl-G[NMeF]GG-OH): the Relative potency in assay [1] turned out to be 0.52; in assay [2], 0.67.

With `O=C(O)CNC(=O)CNC(=O)[C@H](Cc1ccccc1)NC(=O)CNCCCc1ccc(O)cc1`, the Relative potency in assay [1] was found to be 0.81; in assay [2], 0.79.

For H-YGFGG-OH, the Relative potency (in assay [1]; with NIH3T3) was 1 throughout.

Consider `CC1(C)NC(=O)[C@H](Cc2ccc(O)cc2)NC(=O)CNC(=O)CNC(=O)[C@H](Cc2ccccc2)NC1=O` (cyclo([Aib]FGGY)), for which the Relative potency in assay [1] worked out at 0.19; in assay [2], 0.31.

On to H-YPFGG-OH, for which the Relative potency in assay [1] was found to be 0.89; in assay [2] it was 0.96.

Take `CN(CC(=O)O)C(=O)CNC(=O)[C@H](Cc1ccccc1)NC(=O)CNC(=O)CCc1ccc(O)cc1` (Desaminotyrosyl-GFG[Sar]-OH): the Relative potency is reported as 0.16 in assay [1] and 0.14 in assay [2].

Take `O=C(O)CCCCNC(=O)[C@H](Cc1ccccc1)NC(=O)CNC(=O)CCc1ccc(O)cc1`: the Relative potency is 0.78 in assay [1] and 0.88 in assay [2].

With `O=C1CNC(=O)CNC(=O)[C@H](Cc2ccccc2)NC(=O)CNC(=O)[C@H](Cc2ccc(O)cc2)NC(=O)CCCN1` (cyclo(FGG[GABA]YG)), the Relative potency in assay [1] is 0.2; in assay [2] it was 0.22.

For `O=C(O)C[C@@H]1NC(=O)CNC(=O)[C@H](Cc2ccccc2)NC(=O)CNC(=O)[C@H](Cc2ccc(O)cc2)NC1=O` (cyclo(DYGFG)), the Relative potency in assay [1] is given as 0.14; in assay [2], 0.11.

As for `O=C1CNC(=O)[C@@H](Cc2ccccc2)NC(=O)CNC(=O)[C@@H](Cc2ccc(O)cc2)NC(=O)CN1`, the Relative potency came to 0.69 in assay [1] and 0.84 in assay [2].

For the molecule `O=C1CNC(=O)[C@H](Cc2ccc(O)cc2)NC(=O)CNC(=O)[C@H](Cc2ccccc2)NC(=O)CN1`, the figures for the Relative potency in assay [1] and in assay [2] were 0.95 and 1.02, respectively.

Turning to `O=C(O)CNCCNC(=O)[C@H](Cc1ccccc1)NC(=O)CNC(=O)CCc1ccc(O)cc1`, the Relative potency in assay [1] is on record as 0.78; in assay [2], 0.8.

In the case of `CN(CC(=O)N[C@@H](Cc1ccccc1)C(=O)NCC(=O)NCC(=O)O)C(=O)CCc1ccc(O)cc1` (Desaminotyrosyl-[Sar]FGG-OH), the Relative potency was found to be 0.31 in assay [1] and 0.39 in assay [2].

As to `O=C1CNC(=O)[C@@H](Cc2ccc(O)cc2)NC(=O)CNC(=O)[C@@H](Cc2ccccc2)NC(=O)CN1`, the Relative potency in assay [1] is recorded as 1.03; in assay [2] it was 1.16.

Consider `O=C1CNC(=O)CNC(=O)[C@H](Cc2ccccc2)NC(=O)CNC(=O)[C@H](Cc2ccc(O)cc2)NC(=O)CN1` (cyclo(FGGGYG)), for which the figures for the Relative potency in assay [1] and in assay [2] were 0.26 and 0.2, respectively.

On to `O=C(O)CNC(=O)CNC(=O)[C@H](Cc1ccccc1)NCCNC(=O)CCc1ccc(O)cc1`, for which the Relative potency came out at 0.61 in assay [1] and 0.67 in assay [2].

On to `O=C1CNC(=O)CNC(=O)[C@H](Cc2ccccc2)NC(=O)CNC(=O)[C@H](Cc2ccc(O)cc2)NC(=O)CCN1` (cyclo(FGG[βAla]YG)), for which the Relative potency turned out to be 0.36 in assay [1] and 0.37 in assay [2].

Consider H-GGFGY-OH, for which the Relative potency in assay [1] came to 0.71; in assay [2], 0.82.

Take `O=C1CNC(=O)[C@H](Cc2ccccc2)NC(=O)[C@@H]2CCCN2C(=O)[C@H](Cc2ccc(O)cc2)NC(=O)CN1` (cyclo(FGGYP)): the Relative potency in assay [1] was found to be 0.99; in assay [2], 0.9.

Regarding `CN(CC(=O)NCC(=O)O)C(=O)[C@H](Cc1ccccc1)NC(=O)CNC(=O)CCc1ccc(O)cc1` (Desaminotyrosyl-GF[Sar]G-OH), the results for the Relative potency in assay [1] and in assay [2] were 0.15 and 0.11, respectively.

With `N[C@H](CNCC(=O)N[C@@H](Cc1ccccc1)C(=O)NCC(=O)NCC(=O)O)Cc1ccc(O)cc1`, the Relative potency in assay [1] is on record as 0.92; in assay [2], 0.87.

`O=C1CNC(=O)CNC(=O)[C@H](Cc2ccccc2)NC(=O)CNC(=O)[C@H](Cc2ccc(O)cc2)NC(=O)CCCCN1` (cyclo([Ava]YGFGG)): the results for the Relative potency in assay [1] and in assay [2] were 0.14 and 0.18, respectively.

Take `O=C1CNC(=O)[C@H](Cc2ccccc2)NC(=O)CNC(=O)[C@H](Cc2ccc(O)cc2)NC(=O)CN1`: the Relative potency in assay [1] came out at 0.79; in assay [2], 1.12.

With `O=C(O)CNC(=O)CNC[C@H](Cc1ccccc1)NC(=O)CNC(=O)CCc1ccc(O)cc1`, the Relative potency worked out at 0.7 in assay [1] and 0.88 in assay [2].

Regarding `O=C1CNC(=O)[C@H](Cc2ccccc2)NC(=O)CNC(=O)[C@H](Cc2ccc(O)cc2)N1` (cyclo(FGYG)), the Relative potency in assay [1] stood at 0.35; in assay [2], 0.43.
